CHOP UPR activ – activators of apoptotic arm of unfolded protein response (CHOP) | CHO-CHOP luciferase reporter, UPR activation, luminescence; percent of tunicamycin response over DMSO baseline | activation, % at 10 µM | hit rate 0.34% among 330,000;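 active means at 10 µM dose, activation of 40% or more, normalized to positive control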
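Assay system: CHO-CHOP cells, stable luciferase reporter of PERK-eIF2a-CHOP signalling / Buffer or medium: F12 plus 10% serum / Compound dosing: one dose, 10 µM in 0.5% DMSO / Times: 6 h compound treatment, 37 °C / Technique: luciferase luminescence / Read-out: % reporter activation, DMSO baseline versus tunicamycin full activation / Benchmarks: tunicamycin and DMSO controls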
Dynein transport – blocks dynein driven cargo transport along microtubules | 3617.4 mouse cells, GR-EGFP nuclear translocation imaging; test concentration mostly 20 µM; stimulated with dexamethasone, 1 µM; active compounds read low | AID 1381 | z-score, hits read low | hit rate 0.47% among 220,000;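 active means plate z-score of nuclear minus cytoplasmic receptor signal below a set negative limit, without overly bright fluorescence or cell loss, cut at about -3.5 in these data, passing the limit was not always enough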;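 further: z-score of nuclear minus cytoplasmic ring GR-EGFP intensity difference per well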
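Schedule: 48 h induction, then 1 h compound, then 30 min agonist, 37 °C. Buffer or medium: tetracycline-free induction medium containing charcoal-stripped FBS. Reagent: 1.0 µM final dexamethasone stimulus. Evaluation: nuclear versus cytoplasmic GR-EGFP signal, averaged per well. Signal: high-content fluorescence imaging after fixation.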
Mdm2 MdmX PPI – human Mdm2/MdmX binding inhibition; O15151+Q00987; SaOS-2 split-luciferase Mdm2/MdmX complementation, luminescence; inhibition, % at 8 µM; hit rate 3% among 330,000;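 active means inhibition of at least 50% at 8 µM in the primary screen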
B2AR ag – human beta-2 adrenergic receptor agonism by FAP | P07550 | Am2.2-beta2AR cells, FAP receptor internalization, flow cytometry | response, % (test concentration not listed) | hit rate 0.43% among 340,000;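 active means response above a set limit, near 3 SD of response in nonfluorescent compounds, cut at about 42% in these data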
UPR XBP1 act – activators of adaptive arm of unfolded protein response (XBP1); activation, % at 20 µM; CHO-XBP1 luciferase reporter, IRE1-XBP1 UPR activation, luminescence; percent of tunicamycin response, DMSO as zero; hit rate 0.33% among 330,000;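 active means versus positive control, 20 µM dose yields 30% or more activation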
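Material: CHO-XBP1 cells stably carrying IRE1-XBP1-driven luciferase reporter / Amount: 1000 cells per well / Compound: 20 µM, 1% DMSO / Times: 6 h treatment, 37 °C / Detection: luciferase luminescence / Measure: % activation of reporter signal versus tunicamycin and DMSO controls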
Mdm2 ligase inh – inhibitors of human Mdm2 E3 ubiquitin ligase. Q00987. cell-based MDM2 ubiquitination luciferase reporter, 2 h; 0 = plate control, 100 = twice control, blank-subtracted. signal enhancement, % at 5 µM. hit rate 0.11% among 210,000. AID 1230;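 active means signal enhancement of 30% or more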;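 further: luminescence tracks abundance of the self-degrading MDM2-luciferase fusion protein; higher signal means inhibition of MDM2 E3 ligase activity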
Target sequence (Q00987 whole entry, looked up, the tested form may be a part): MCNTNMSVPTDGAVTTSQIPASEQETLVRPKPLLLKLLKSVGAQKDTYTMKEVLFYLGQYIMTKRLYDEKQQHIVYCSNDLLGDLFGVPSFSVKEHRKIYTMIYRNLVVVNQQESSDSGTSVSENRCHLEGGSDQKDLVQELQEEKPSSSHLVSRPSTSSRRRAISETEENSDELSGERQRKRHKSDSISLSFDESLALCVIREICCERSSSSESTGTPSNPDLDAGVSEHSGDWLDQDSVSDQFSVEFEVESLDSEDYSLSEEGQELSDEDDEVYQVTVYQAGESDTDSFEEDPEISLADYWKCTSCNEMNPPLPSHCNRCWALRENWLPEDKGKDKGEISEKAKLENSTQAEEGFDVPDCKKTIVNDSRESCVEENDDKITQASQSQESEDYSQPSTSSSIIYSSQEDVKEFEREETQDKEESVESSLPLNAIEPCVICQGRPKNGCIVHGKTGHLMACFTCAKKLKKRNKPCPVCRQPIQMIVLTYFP
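Assay system: stable mammalian line carrying autodegrading MDM2–luciferase fusion reporter; Input: 2000 cells in each well; Compound dosing: single-point 5 µM; Schedule: 2 h compound exposure at 37 °C; Signal: SteadyLite luciferase luminescence after 15 min room-temperature reagent incubation; Evaluation: % luminescence enhancement versus blank-corrected plate control mean; Benchmarks: plate controls and plate blanks.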
Mdm2-MdmX conf – confirmation of human Mdm2/MdmX interaction inhibitors; inhibition, % at 8 µM; hit rate 55% among 10,000; Mdm2-MdmX binding, luminescent assay; shares compounds with Mdm2 MdmX PPI; in the data active means inhibition above about 40%
Full FLuc ctr – full-length luciferase inhibition in Mdm2/MdmX counter-screen | shares compounds with Mdm2 MdmX PPI | SaOS-2 full-length luciferase counterscreen, luminescence | inhibition, % at 8 µM | hit rate 77% among 6,200 | AID 504607;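 active means mean inhibition at 8 µM reaching about 37%, which flags the compound as non-specific, limit read from the data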;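 further: p53-null SaOS-2 cells with luciferase driven by a doxycycline-inducible promoter; compound on cells about two nights before reading with doxycycline added after day one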
Each line names hits and unclear results; the compound was inactive in the other large screens (follow-up assays come after a bar, where shown). Rows were chosen to be rich in hits. Some 3.7% of all compounds tested hit in one or more screens of this group.

O=C1/C(=C/c2ccccc2)SC(=S)N1CCCC(=O)N1CCCCC1CCO (stereo unspecified)	Mdm2 MdmX PPI 85 (no result: Dynein transport, Mdm2 ligase inh) | Mdm2-MdmX conf 57 | Full FLuc ctr 37
Cc1nn(-c2ccccc2)c(Cl)c1C(=O)NCC(=O)O	none
COCCNC(=O)C(c1ccc(C)cc1)N(C(=O)CCC(=O)Nc1ccccn1)C1CCCCC1 (stereo unspecified)	none (no result: Dynein transport, Mdm2 ligase inh)
O=C1c2cccc3cccc(c23)C(=O)N1CC1CCN(CC(O)COc2ccc3ccccc3c2)CC1 (stereo unspecified)	Mdm2 MdmX PPI 73, B2AR ag 82 (no result: Dynein transport, Mdm2 ligase inh) | Mdm2-MdmX conf inactive | Full FLuc ctr 52
Cc1cccc(OC(C)C(=O)Nc2ccc3c(c2)OCCO3)c1 (stereo unspecified)	none (no result: CHOP UPR activ, Dynein transport, Mdm2 MdmX PPI, UPR XBP1 act, Mdm2 ligase inh)
N/C(=N\c1nc(CSc2nc3ccccc3s2)cc(=O)[nH]1)Nc1ccc(F)cc1	Mdm2 MdmX PPI 57 (no result: Mdm2 ligase inh) | Mdm2-MdmX conf 46 | Full FLuc ctr 52
Cc1ccc(-c2nn(-c3ccccc3)cc2CSC(=N)N)cc1	Mdm2 MdmX PPI 52.0 | Mdm2-MdmX conf inactive
Cc1ccc(NC(=O)CSc2nsc(SCC(=O)Nc3ccc(C)cc3C)c2C#N)c(C)c1	Mdm2 MdmX PPI 83.0 | Mdm2-MdmX conf inactive
COc1ccc(CCC(=O)OC(C)C(=O)c2ccc(C)cc2)cc1 (stereo unspecified)	Mdm2 MdmX PPI 67 | Mdm2-MdmX conf inactive
O=C(CC1CCCC1)N1CCN(S(=O)(=O)c2cccc(F)c2)CC1	none (no result: CHOP UPR activ, Dynein transport, Mdm2 MdmX PPI, UPR XBP1 act, Mdm2 ligase inh)
COc1cc(Br)c(/C=C/c2ccc3cccc(O)c3n2)cc1OC	Mdm2 MdmX PPI 73.6 (no result: Dynein transport, Mdm2 ligase inh) | Mdm2-MdmX conf 51.6 | Full FLuc ctr 47.0
COc1cc(Br)cc(/C=C/c2ccc3cccc(O)c3n2)c1O	Mdm2 MdmX PPI 80.9 (no result: Dynein transport, Mdm2 ligase inh) | Mdm2-MdmX conf 68.2 | Full FLuc ctr 51.0
CCN(c1ccccc1)S(=O)(=O)c1ccc(NC(=O)c2nc(S(C)(=O)=O)ncc2Cl)cc1	Mdm2 MdmX PPI 99, B2AR ag 104 (no result: Dynein transport, Mdm2 ligase inh) | Mdm2-MdmX conf 96 | Full FLuc ctr 51
CC(C)(C)OC(=O)N1CCC(CC2CC(c3cccc(Br)c3)=NO2)(C(=O)NCC2CCCCC2)CC1 (stereo unspecified)	none (no result: Dynein transport, Mdm2 ligase inh)
COc1ccc(OC)c(N/C(C)=C/C(=O)c2ccccc2)c1	none
O=[N+]([O-])c1ccc(-c2cnc3ccccc3n2)cc1	none (no result: Dynein transport, Mdm2 ligase inh)
CS(=O)(=O)Nc1ccccc1C(=O)Nc1cc(Cl)cc(Cl)c1	Mdm2 MdmX PPI 60 | Mdm2-MdmX conf 92 | Full FLuc ctr inactive
CSc1nc(N)c(NC(=O)c2ccc(Br)o2)c(=O)[nH]1	none (no result: Dynein transport, Mdm2 ligase inh)
CCN1CCN(c2cc(C)c3cc(NC(=S)N4CCN(c5ccccc5)CC4)ccc3n2)CC1	Mdm2 MdmX PPI 100 | Mdm2-MdmX conf 44 | Full FLuc ctr 52
Cc1ccc(N(C)S(=O)(=O)c2ccc(-c3cnc(C4CC4)o3)cc2)cc1	Mdm2 MdmX PPI 61.0 (no result: Dynein transport, Mdm2 ligase inh) | Mdm2-MdmX conf 55.4 | Full FLuc ctr 78.7
COCCNC(=O)C(c1ccc(O)cc1)N(Cc1ccccc1)C(=O)CCC(=O)Nc1nccs1 (stereo unspecified)	none (no result: Dynein transport, Mdm2 ligase inh)
Cc1ccc(C(=O)OCC(=O)NC(C)C2CC3CCC2C3)cc1N (stereo unspecified)	none (no result: Dynein transport, Mdm2 ligase inh)
Cc1nc2ccc(NC(=O)CCC3CCCC3)cc2s1	none (no result: Dynein transport, Mdm2 ligase inh)
O=C1CC[C@@H](C(=O)O)N1	none (no result: Dynein transport, Mdm2 ligase inh)
O=C(Nc1cccnc1)Nc1cc(Cl)cc(Cl)c1	Mdm2 MdmX PPI 50 | Mdm2-MdmX conf inactive
Cc1ccc(NC(=O)C2=C(c3ccccc3)S(=O)(=O)CCS2(=O)=O)cc1	Mdm2 MdmX PPI 95, B2AR ag 53 | Mdm2-MdmX conf 95 | Full FLuc ctr 52
O=C(Nc1ncccc1O)c1ccc(S(=O)(=O)Nc2ccccc2)cc1	none (no result: Dynein transport, Mdm2 ligase inh)
CN1/C(=C/C(=O)c2nc(S(C)(=O)=O)ncc2Cl)C(C)(C)c2ccccc21	Mdm2 MdmX PPI 100.3, B2AR ag 48.0 | Mdm2-MdmX conf 100.1 | Full FLuc ctr 51.8
CCOC(=O)/C=c1/s/c(=C/c2ccc3cc(OC)ccc3c2)c(=O)n1CC(=O)NCc1ccc2c(c1)OCO2	none (no result: CHOP UPR activ, Dynein transport, Mdm2 MdmX PPI, UPR XBP1 act, Mdm2 ligase inh)
CC1CCN(Cc2c(C(=O)N/N=C/c3cc(Cl)ccc3O)nnn2-c2nonc2N)CC1	Mdm2 MdmX PPI 79 (no result: Dynein transport, Mdm2 ligase inh) | Mdm2-MdmX conf 84 | Full FLuc ctr inactive
Cc1ccc(NC(=O)Cn2c3ccc(F)cc3c3nc4n(c(=O)c32)CCS4)cc1F	none
CCOc1ccc(C(=O)Nc2ccc3nc(N4CCN(CC)CC4)cc(C)c3c2)cc1	Mdm2 MdmX PPI 55 (no result: Dynein transport, Mdm2 ligase inh) | Mdm2-MdmX conf inactive | Full FLuc ctr 60
CN(CC(=O)Nc1ccc(F)c(F)c1F)C(=O)c1ccc(=O)[nH]c1	none (no result: Dynein transport, Mdm2 ligase inh)
CCN(c1ccccc1)S(=O)(=O)c1ccc(OC)c(NC(=O)c2cc(Cl)ccn2)c1	none (no result: Dynein transport, Mdm2 ligase inh)
CCOc1ccc(-c2cc(CCCC(=O)Nc3cccc(OC)c3)no2)cc1	Mdm2 MdmX PPI 54 | Mdm2-MdmX conf 45 | Full FLuc ctr 61
COc1cccc(Nc2nc(NCCO)c3ccccc3n2)c1	Mdm2 MdmX PPI 65 | Mdm2-MdmX conf 62 | Full FLuc ctr inactive
O=C(O)c1ccc(-c2nc(-c3ccccc3)c(-c3ccccc3)[nH]2)cc1	none
Fc1ccc(-c2nc(-c3cccs3)[nH]c2-c2ccc(F)cc2)cc1	Mdm2 MdmX PPI 52 | Mdm2-MdmX conf inactive | Full FLuc ctr 79
